Rows were chosen to be rich in hits. Some 3.5% of all compounds tested hit in one or more screens of this group.
MrgX1 agonist: agonists of human MrgX1 receptor, primary screen, HEK293 cells, Fluo-4 calcium flux; Fluo-4 calcium fluorescence, agonist mode; stronger effect = higher value; B-score at 10 µM; Mas-related G-protein coupled receptor member X1 (Homo sapiens), Q96LB2; actives 0.44% (n = 310,000);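 active = calcium response B-score plate-corrected fluorescence ratio at least 3 library SD, with starting fluorescence B-score inside 5 SD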
Target sequence (Q96LB2 whole entry, looked up): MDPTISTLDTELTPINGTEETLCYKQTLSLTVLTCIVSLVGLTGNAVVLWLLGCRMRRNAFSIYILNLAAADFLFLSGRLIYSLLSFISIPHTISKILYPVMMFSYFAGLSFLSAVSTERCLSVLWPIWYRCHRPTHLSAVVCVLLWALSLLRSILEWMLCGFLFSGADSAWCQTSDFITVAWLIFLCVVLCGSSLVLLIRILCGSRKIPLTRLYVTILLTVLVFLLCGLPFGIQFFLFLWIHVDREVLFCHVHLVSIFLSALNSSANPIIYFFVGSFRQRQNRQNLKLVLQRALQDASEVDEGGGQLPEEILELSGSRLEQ
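Material – MrgX1-expressing HEK293 cells · Input – 15,000 cells seeded per well · Dosing – compound as first of three additions · Times – overnight seeding, then 1 h dark dye loading · Measured by – kinetic Fluo-4 NW fluorescence of intracellular calcium · Read-out – B-scored fluorescence response ratio · Benchmarks – positive and negative control wells on each plate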
RGS4 act: RGS4 potentiators or activators, primary screen, cell-based, HEK293 M3R inducible RGS4, calcium flux | carbachol calcium flux Fluo4; stronger effect = lower value | AID 463111, 2010 | actives 0.92% (n = 310,000) | B-score at 10 µM;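 active = B-score of the integrated calcium signal more than 4 SD below the library mean, with starting fluorescence not abnormally high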;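 also: negative B-score means reduced calcium response which marks RGS4 activation or potentiation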
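System: HEK293 FlpIn-TREx cells, stable M3R, doxycycline-inducible RGS4. Timing: overnight RGS4 induction, 30 min dye load 37 °C, 20 min compound RT. Also added: carbachol, ECmax concentration. Measured by: Fluo4 fluorescence kinetic imaging of calcium. Evaluation: integrated calcium ratio converted to B score.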
RGS4 inh: RGS4 inhibitors, primary screen, cell-based, HEK293 M3R inducible RGS4, calcium flux. actives 0.45% (n = 310,000). Regulator of G-protein signaling 4 (Homo sapiens), P49798. AID 463165, 2010. B-score at 10 µM. Fluo-4 calcium flux; stronger effect = higher value; triggered by carbachol at its EC20;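 active = B-score, a plate-corrected calcium signal, over three deviations above library mean, with baseline fluorescence within five deviations of library mean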;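 also: RGS4 expression induced by doxycycline in cells with stable M3 receptor; B-score is computed from the integrated fluorescence ratio over baseline after carbachol; higher B-score means a larger calcium signal and so more RGS4 inhibition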
Target sequence (P49798 whole entry, looked up): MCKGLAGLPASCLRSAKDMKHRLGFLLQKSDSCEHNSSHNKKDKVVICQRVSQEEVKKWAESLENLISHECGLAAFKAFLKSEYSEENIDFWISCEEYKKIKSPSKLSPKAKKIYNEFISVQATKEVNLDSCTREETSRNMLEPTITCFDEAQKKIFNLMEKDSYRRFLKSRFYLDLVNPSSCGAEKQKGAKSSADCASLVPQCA
MrgX1 allo act: positive allosteric modulators of MrgX1, primary screen, HEK293 cells, Fluo-4 calcium flux. AID 588675, 2011. FDSS; stronger effect = higher value. B-score at 10 µM. Mas-related G-protein coupled receptor member X1 (Homo sapiens), Q96LB2. actives 0.63% (n = 310,000);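 active = plate-corrected calcium response at least 3 library SD above typical, normal starting fluorescence, not activating the receptor alone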;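 also: compound read alongside a low EC10 to EC30 dose of BAM8-22 agonist; peak minus trough fluorescence over baseline measured at the second addition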
MrgX1 antag: antagonists of human MrgX1 receptor, primary screen, HEK293 cells, Fluo-4 calcium flux; Mas-related G-protein coupled receptor member X1 (Homo sapiens), Q96LB2; BAM8-22 antagonism; stronger effect = lower value; B-score at 10 µM; actives 1.3% (n = 310,000); AID 588676, 2011;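 active = calcium-response B-score plate-corrected more than 3 library SD below zero, starting fluorescence within 5 deviations, no agonist response on first addition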;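 also: peak minus trough fluorescence over baseline after final BAM8-22 challenge near maximal dose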
MrgX1 ant reconf: MrgX1 receptor antagonists, duplicate retest, confirmation, HEK293 cells, Fluo-4 calcium flux. remaining BAM8-22 calcium response % of control (stronger effect = lower value), % at 10 µM. shares compounds with MrgX1 antag. BAM8-22 calcium flux; stronger effect = lower value. actives 19% (n = 2,300). AID 602420, 2012;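 active = remaining agonist calcium response no higher than 100% minus 3 SD of agonist-only control wells, with starting fluorescence near control levels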;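 also: agonist BAM8-22 given at a near maximal EC90 to ECmax level; peak minus minimum fluorescence divided by baseline after agonist addition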
HEK293 Ca flux: nonspecific calcium signal in parental HEK293, confirmation, counter-screen for MrgX1 antagonist project, parental HEK293 cells, Fluo-4 calcium flux | shares compounds with MrgX1 antag | Fluo-4 calcium fluorescence, FDSS | fluorescence ratio F(max-min)/F0 at 10 µM | actives 2% (n = 4,000);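 active = duplicate-averaged calcium fluorescence ratio at least three times the standard deviation of buffer wells, a nonspecific response in parental cells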
HEK293 Ca counter: calcium response in parental HEK293 cells, primary screen, counter-screen for MrgX1 allosteric activator project, cell-based, Fluo-4 calcium flux, duplicate; shares compounds with MrgX1 antag; Fluo-4 fluorescence ratio; stronger effect = higher value; fluorescence ratio F(max-min)/F0 at 10 µM; actives 0.4% (n = 4,000); AID 624114, 2012;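 active = calcium fluorescence ratio, averaged over duplicates, at least 3 SD of the buffer-well ratio, meaning a nonspecific response in receptor-free cells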;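 also: untransfected parental HEK293 lacking MrgX1 used as counterscreen for MrgX1 allosteric activators; fluorescence change taken during the second addition on a kinetic imager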
HEK293 Ca cntr2: calcium response in parental HEK293 cells, primary screen, counter-screen for MrgX1 agonist project, cell-based, Fluo-4 calcium flux, duplicate, agonist mode; shares compounds with MrgX1 antag; Fluo-4 calcium fluorescence (FDSS); stronger effect = higher value; fluorescence ratio F(max-min)/F0 at 10 µM; actives 8.7% (n = 4,000); AID 624115, 2012;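 active = calcium fluorescence ratio at least three times the spread of buffer wells, meaning a non-specific response in parental cells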
The depositor's hits bear a star; i = inactive; . = not tested or not shown.

SMILES	MrgX1 agonist	RGS4 act	RGS4 inh	MrgX1 allo act	MrgX1 antag	MrgX1 ant reconf	HEK293 Ca flux	HEK293 Ca counter	HEK293 Ca cntr2
COc1cccc(CN(C)C(=O)CNC(=O)c2ccc3c(c2)OCO3)c1OC	i	i	i	i	i	.	.	.	.
CCc1cccc(C)c1NC(=S)NCCc1c(C)[nH]c2ccc(C)cc12	i	i	i	i	i	.	.	.	.
CCn1c(-c2csc(-c3ccc(Cl)cc3)n2)n[nH]c1=S	i	i	i	i	-6*	i	i	i	i
CCOC(=O)N/C(N)=N/c1nc2ccccc2s1	i	i	i	i	-7.7*	i	i	i	i
O=C(Nc1ccc2c(c1)OCO2)N1CCN(c2ccc(F)cc2)CC1	i	i	i	i	-4.7*	83%*	i	i	i
Cc1ccc(CN(C(=O)c2csnn2)C(C(=O)NC2CCCC2)c2cccnc2)cc1 (stereo unspecified)	i	i	i	i	i	.	.	.	.
O=C(Nc1ccc(NC(=O)c2ccccc2)nc1)c1ccncc1	i	i	i	i	-6.8*	i	i	i	i
CCNc1ccc(Br)cc(C(=O)/C=C/c2ccc(Cl)cc2)c1=O	i	i	i	i	i	.	.	.	.
Cc1c(C(=O)NCc2ccccn2)oc2ccccc12	i	i	i	i	i	.	.	.	.
CC1Cc2ccccc2N1C(=O)CSc1nnc(Cn2nnc3ccccc32)n1C (stereo unspecified)	i	i	i	i	-6.9*	i	i	i	i
Cc1[nH]c2ccc(C(=O)OC(C)C(=O)NC3(C#N)CCCCC3)cc2c1C (stereo unspecified)	i	i	i	i	-6*	i	i	i	i
COc1ccc(NC(=O)c2ccc(Cl)c(S(=O)(=O)N3CCc4ccccc4C3)c2)cn1	i	i	i	i	-5.5*	38%*	i	i	i
COc1ccc(C2=C(Nc3ccc(F)cc3)c3ccccc3C2=O)cc1	i	i	i	i	i	.	.	.	.
CN(CCC1CCOCC1)C(=O)CC1C(=O)NCCN1Cc1ccccc1F (stereo unspecified)	i	i	i	i	i	.	.	.	.
O=[N+]([O-])c1cc(C=Nc2cccc3c(O)cccc23)ccc1Cl	i	i	i	i	i	.	.	.	.
Cc1cc(C)c2sc(N(CCCN(C)C)C(=O)c3ccc(S(=O)(=O)N4CCCc5ccccc54)cc3)nc2c1	i	i	i	i	i	.	.	.	.
O=C(COc1ccccc1Cl)NCCCNC(=O)c1cnccn1	i	i	i	i	i	.	.	.	.
CC12COC3(C(=O)Nc4nccs4)CC1CCC32C (stereo unspecified)	i	i	i	i	i	.	.	.	.
Cc1nnc2n(c1=O)C(CS(=O)(=O)c1ccccc1)CS2 (stereo unspecified)	i	i	i	i	i	.	.	.	.
Clc1ccc(OCCCN2CCCC2)cc1Cl	i	i	i	i	i	.	.	.	.
COc1ccc(-n2c(Cc3cccn3C)nnc2SCC(=O)Nc2ccc(C)c(Cl)c2)cc1	i	i	i	i	-4.8*	i	i	i	i
COCCN1C(=O)/C(=C/c2ccc(N3CCCC3)cc2)SC1=S	i	i	i	i	-12*	i	i	i	i
O=C(O)CCC1OC(=O)C(O)=C1c1ccccc1 (stereo unspecified)	i	i	i	i	i	.	.	.	.
Cc1ccc(OCC(=O)NNC(=O)C(=O)N2CCCC2)c(C)c1	i	i	i	i	i	.	.	.	.
CN1CCN(C(=O)c2ccccc2Nc2ccc(SC(F)F)cc2)CC1	i	i	i	i	i	.	.	.	.
SMILES	MrgX1 agonist	RGS4 act	RGS4 inh	MrgX1 allo act	MrgX1 antag	MrgX1 ant reconf	HEK293 Ca flux	HEK293 Ca counter	HEK293 Ca cntr2
COC(=O)c1sc(-c2ccc(C(C)(C)C)cc2)cc1NC(=O)CCC(=O)O	i	i	i	i	-6.6*	58%*	i	i	i
CS(=O)(=O)N(Cc1ccc(C(=O)N2CCc3ccccc3C2)cc1)c1ccccc1	i	i	i	i	-7.5*	i	i	i	i
CSc1cccc(-c2nnc(NC(=O)c3cccc(N4C(=O)CCC4=O)c3)o2)c1	i	i	i	i	-4.5*	i	i	i	i
Cc1cc(C2(c3ccc(O)c(C)c3)C(=O)Nc3ccccc32)ccc1O	i	i	i	i	i	.	.	.	.
CN(C(=O)CSc1nnc(-c2ccncc2)n1Cc1ccccc1)C1CCS(=O)(=O)C1 (stereo unspecified)	i	i	i	i	i	.	.	.	.
c1ccc(CN2CCN(c3cnc4ccccc4n3)CC2)cc1	i	i	i	i	-8.8*	i	i	i	i
O=C(Nc1ccccc1C(=O)O)c1cccc(S(=O)(=O)Nc2ccc(Br)cc2)c1	i	i	i	i	i	.	.	.	.
CCN(CC(=O)Nc1c(F)cccc1F)C(=O)C1CCN(c2ncnc3sc(C)c(C)c23)CC1	i	i	i	i	-8.2*	i	i	i	i
COc1ccc(-c2nnc(N(C)C(=O)c3ccco3)s2)cc1OC	i	i	i	i	-7.5*	i	i	i	i
O=C(CSc1nc2ccccc2o1)N1CCCC1	i	i	i	i	i	.	.	.	.
Cc1nn2c(NCc3ccccn3)c3c(nc2c1-c1ccccc1)CCC3	i	i	i	i	i	.	.	.	.

Screening data deposited in PubChem by Johns Hopkins Ion Channel Center.
